Test results reported in ChEMBL document CHEMBL1125792, “Complexes of .NO with nucleophiles as agents for the controlled biological release of nitric oxide. Vasorelaxant effects” (J Med Chem, 1991).

Columns and labels:
[1] = Rate constant for loss of chromophore; assay type: ADME
Summary of the method: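 UV decay of the 230–260 nm chromophore. Compound dissolved in 0.01 M KOH, then diluted with a large excess of pH 7.4 phosphate buffer in a thermostated 37 °C cuvette. Spectra were recorded within 1–2 s and intermittently afterward. First-order k was taken from the slope of ln(A − A∞) versus time; t1/2 was derived from k.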

[2] = species on record: Oryctolagus cuniculus; test: Vasorelaxant activity against isolated vascular ring preparation from rabbit thoracic aorta; assay type: functional
[3] = species on record: Oryctolagus cuniculus; test: Peak relaxation(Rm) of the vascular ring by the compound at highest concentration; assay type: functional
[4] = Half-life was determined; settings: pH 7.4 phosphate buffer at 37 °C

SMILES | k [1] [s⁻¹] | EC50 [2] [nM] | half-life [4] [min] | Rm [3] [%]
CCN(CC)/[N+]([O-])=N\[O-].[Na+] | 0.0054 | 190 | 2.1 | 86
N.N.O=NN(O)S(=O)(=O)O | 0.0017 | 62000 | 6.8 | 58

The remaining compounds from weak to strong by EC50 [2], led by results:

k [1] [s⁻¹] | EC50 [2] [nM] | half-life [4] [min] | SMILES | Rm [3] [%]
0.0003 | 6200 | 39 | NCCCNCCCCN(CCCN)/[N+]([O-])=N\O | 56
0.005 | 590 | 2.3 | [Na+].[Na+].[O-][N+]([O-])=NO [ANGELI'S SALT] | 74
0.0051 | 450 | 2.3 | CC(C)N[N+]([O-])=N[O-].[Na+] | 85
